In test [1] the target is T1, Prostaglandin G/H synthase 1 (Ovis aries, UniProt P05979).
T1 sequence (P05979 whole entry): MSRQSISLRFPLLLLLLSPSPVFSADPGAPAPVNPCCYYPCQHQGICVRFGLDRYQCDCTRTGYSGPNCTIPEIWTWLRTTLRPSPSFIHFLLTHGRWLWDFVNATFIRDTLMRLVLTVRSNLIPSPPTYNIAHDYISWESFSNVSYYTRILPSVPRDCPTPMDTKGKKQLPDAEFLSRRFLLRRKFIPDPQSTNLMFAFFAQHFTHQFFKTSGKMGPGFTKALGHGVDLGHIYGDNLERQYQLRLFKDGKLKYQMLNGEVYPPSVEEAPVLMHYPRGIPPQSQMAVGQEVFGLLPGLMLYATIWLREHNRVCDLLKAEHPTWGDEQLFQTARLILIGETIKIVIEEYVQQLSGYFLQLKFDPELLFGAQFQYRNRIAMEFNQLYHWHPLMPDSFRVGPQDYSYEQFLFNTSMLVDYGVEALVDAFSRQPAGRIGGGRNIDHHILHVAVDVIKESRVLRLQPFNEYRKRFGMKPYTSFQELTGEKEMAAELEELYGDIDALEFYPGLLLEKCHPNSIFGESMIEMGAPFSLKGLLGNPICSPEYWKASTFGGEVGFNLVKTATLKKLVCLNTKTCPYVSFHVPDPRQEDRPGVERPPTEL
As to the kind of experiment: Inhibition of ovine COX1 assessed as PGF2alpha production by reduction of PGH2 with stannous chloride by enzyme immunoassay. The procedure, abridged:
(§1)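 Ovine COX-1 or COX-2 from screening kit used per manufacturer; arachidonic acid substrate, PGH2 reduced by SnCl2 to PGF2α and read by enzyme immunoassay. DMSO stock solutions. Percent inhibition relative to control incubations; IC50 obtained from concentration−inhibition response curves. Means ± SEM, n = 2−3.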

The subject of test [2] is Rattus norvegicus. As to the kind of experiment: Antiinflammatory activity in Sprague-Dawley rat assessed as inhibition of carrageenan-induced paw edema at 50 mg/kg, po administered 1 hr before carrageenan challenge measured after 5 hrs relative to control. The class given is functional. A digest of the protocol:
(§2)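 Female Sprague-Dawley rats (160−180 g), fasted overnight, six per group. Samples suspended in freshly prepared 0.5% hydroxypropyl methyl cellulose, given orally; control group received vehicle (normal saline). 1 h after dosing, 100 μL of 1% carrageenan in saline injected subcutaneously into left hind paw. Paw volume read by plethysmometer before and at 3 and 5 h; edema = final minus basal volume. Mean ± SEM, one-way ANOVA with Dunnett's test versus control.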

The test system of test [3] is Rattus norvegicus. As to the kind of experiment: Antiinflammatory activity in Sprague-Dawley rat assessed as inhibition of carrageenan-induced paw edema at 50 mg/kg, po administered 1 hr before carrageenan challenge measured after 3 hrs relative to control. The class given is functional. The procedure, abridged:
as §2

The subject of test [4] is Rattus norvegicus. As to the kind of experiment: Antiinflammatory activity in Sprague-Dawley rat assessed as inhibition of carrageenan-induced paw edema at 100 mg/kg, po administered 1 hr before carrageenan challenge measured after 3 hrs relative to control. The class given is functional. A digest of the protocol: as §2
Test [5] concerns Rattus norvegicus. As to the kind of experiment: Antiinflammatory activity in Sprague-Dawley rat assessed as inhibition of carrageenan-induced paw edema at 100 mg/kg, po administered 1 hr before carrageenan challenge measured after 5 hrs relative to control. The class given is functional. A digest of the protocol:
as §2

Test [6] addresses T2, Prostaglandin G/H synthase 1 (Ovis aries) (UniProt P05979).
T2 sequence (whole entry): T1 sequence (P05979 whole entry)
As to the kind of experiment: Inhibition of ovine COX1 assessed as PGF2alpha production by reduction of PGH2 with stannous chloride at 40 uM by enzyme immunoassay relative to control. A digest of the protocol:
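Ovine COX inhibitor screening kit run per manufacturer. Enzyme converts arachidonic acid to PGH2, which SnCl2 reduces to PGF2α, quantified by enzyme immunoassay. DMSO stocks; final test concentration 40 μM. Percent inhibition calculated against control incubations. Means ± SEM, n = 2−3.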

For test [7], the target named is T3, Prostaglandin G/H synthase 2 (Ovis aries, UniProt P79208).
T3 sequence (P79208 whole entry): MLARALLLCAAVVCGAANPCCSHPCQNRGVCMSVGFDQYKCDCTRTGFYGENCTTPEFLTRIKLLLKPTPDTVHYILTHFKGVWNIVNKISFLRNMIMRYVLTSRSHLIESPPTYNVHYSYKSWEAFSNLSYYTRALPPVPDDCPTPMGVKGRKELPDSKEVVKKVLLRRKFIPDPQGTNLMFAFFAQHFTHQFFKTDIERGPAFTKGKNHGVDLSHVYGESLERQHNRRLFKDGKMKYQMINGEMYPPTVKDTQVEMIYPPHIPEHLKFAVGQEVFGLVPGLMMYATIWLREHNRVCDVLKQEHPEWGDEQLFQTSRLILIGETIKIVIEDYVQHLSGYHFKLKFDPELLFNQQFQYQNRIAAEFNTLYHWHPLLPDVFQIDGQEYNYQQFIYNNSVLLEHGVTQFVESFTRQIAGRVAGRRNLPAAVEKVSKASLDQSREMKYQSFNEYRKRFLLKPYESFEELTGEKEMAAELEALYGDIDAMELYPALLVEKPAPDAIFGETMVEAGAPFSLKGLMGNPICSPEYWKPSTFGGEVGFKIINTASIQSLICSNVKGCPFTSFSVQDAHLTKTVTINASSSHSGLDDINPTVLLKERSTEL
As to the kind of experiment: Inhibition of ovine COX2 assessed as PGF2alpha production by reduction of PGH2 with stannous chloride by enzyme immunoassay. A digest of the protocol: as §1

The species entered for a further test is Ovis aries. As to the kind of experiment: Selectivity ratio of IC50 for ovine COX1 to IC50 for ovine COX2. The procedure, abridged:
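Ratio of COX-1 IC50 to COX-2 IC50. Both IC50s come from concentration−inhibition curves in the ovine enzyme kit assay, with PGF2α (from SnCl2 reduction of PGH2) measured by enzyme immunoassay.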

SMILES strings stand for the structures.

For `Cc1c(O)cc2oc3c(c(=O)c2c1O)-c1ccccc1OC3O` (centres undefined) [BOERAVINONE B], in test [1], the IC50 was 25 µM. Besides, the inhibition in vivo at 50 mg/kg is 56.7% with Rattus norvegicus [2] and 48.3% in the test on Rattus norvegicus [3].

As to `CC(C)Cc1ccc(C(C)C(=O)O)cc1` (centres undefined) [IBUPROFEN], the inhibition in vivo at 100 mg/kg in the test with Rattus norvegicus [4] was 42.7%; with Rattus norvegicus [5], 50.4%. Besides, the results for the inhibition in vivo at 50 mg/kg in the test on Rattus norvegicus [2] and in the test on Rattus norvegicus [3] were 43.5% and 35.8%, respectively.

As for `COc1cc(O)c2c(c1)O[C@@H]1COc3c(O)cccc3[C@@]1(O)C2=O` (relative stereo), in test [6], the inhibition came out at 47.2%.

For `COC1Oc2ccccc2-c2c1oc1cc(O)cc(O)c1c2=O` (racemic), the inhibition in test [6] turned out to be 59.4%.

Consider `Cc1c(O)cc2oc3c(c(=O)c2c1O)-c1ccc(O)cc1OC3O` (centres undefined) [BOERAVINONE E], for which the IC50 in test [1] was 23.9 µM.

Consider `COc1c(O)c(C)c(O)c2c(=O)c3c(oc12)C(OC)Oc1ccccc1-3` (racemic), for which the IC50 in test [7] was found to be 31.4 µM; in test [1] it was 33.1 µM. Moreover, the Ratio IC50 in the test filed under Ovis aries is 1.09.

As for `O=c1c2c(oc3cc(O)cc(O)c13)C(O)Oc1cc(O)ccc1-2` (racemic), the IC50 worked out at 25.5 µM in test [7] and 21.7 µM in test [1]. In addition, in the test filed under Ovis aries, the Ratio IC50 was found to be 0.79.

On to `COc1c(O)c(C)c(O)c2c(=O)c3c(oc12)C(O)Oc1ccccc1-3` (racemic), for which the IC50 in test [1] came to 25.9 µM.

For the compound `COc1cc(O)c2c(=O)c3c(oc2c1)C(O)Oc1c(O)cccc1-3` (racemic), the inhibition in test [6] was 59.9%.

In the case of `COC1Oc2ccccc2-c2c1oc1cc(O)c(C)c(O)c1c2=O` (centres undefined) [BOERAVINONE A], the IC50 in test [1] stood at 32.9 µM.
